Experimental data as given in ChEMBL document CHEMBL1134719, “Design, synthesis and stability of N-acyloxymethyl- and N-aminocarbonyloxymethyl-2-azetidinones as human leukocyte elastase inhibitors” (Bioorg Med Chem Lett, 2001).
The source made the active and inactive calls. The rule behind the calls is not given here.

What was measured:
[1] = target: T1, Neutrophil elastase (Homo sapiens) (UniProt P08246); test: (§1) Second-order rate constant for the inhibition of human leukocyte elastase
T1 sequence (whole entry): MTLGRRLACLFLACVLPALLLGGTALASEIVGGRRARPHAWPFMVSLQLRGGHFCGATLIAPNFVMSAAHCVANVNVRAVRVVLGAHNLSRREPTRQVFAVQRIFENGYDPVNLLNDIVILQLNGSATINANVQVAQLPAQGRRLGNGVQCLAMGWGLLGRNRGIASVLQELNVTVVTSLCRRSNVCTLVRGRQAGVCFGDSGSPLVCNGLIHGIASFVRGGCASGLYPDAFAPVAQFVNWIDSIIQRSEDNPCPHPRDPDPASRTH
Procedure, shortened: (§2)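 Pre-incubation (Kitz–Wilson) kinetics at 25 °C. Enzyme and inhibitor were incubated, and aliquots were withdrawn at several time intervals into a cuvette holding substrate in HEPES buffer. After 30 s, the absorbance change was followed for 60 s.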

[2] = target: T2, Chymotrypsin-like elastase family member 2A (Sus scrofa) (UniProt P08419); test: Second-order rate constant for the inhibition of PPE (pancreatic porcine elastase); NI=no inhibition
T2 sequence (whole entry): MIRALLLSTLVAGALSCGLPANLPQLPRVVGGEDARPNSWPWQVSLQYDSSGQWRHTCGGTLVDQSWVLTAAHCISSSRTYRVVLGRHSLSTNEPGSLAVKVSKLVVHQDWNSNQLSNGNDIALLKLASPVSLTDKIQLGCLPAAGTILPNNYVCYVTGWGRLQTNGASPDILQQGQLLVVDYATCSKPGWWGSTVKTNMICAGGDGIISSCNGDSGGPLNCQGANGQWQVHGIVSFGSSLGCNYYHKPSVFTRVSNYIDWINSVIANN
Procedure, shortened: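 Porcine pancreatic elastase was assayed at 25 °C with an inhibitor-to-enzyme ratio [I]/[E] of 200, giving the second-order constant k_obs/[I].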

[3] = Half-life in pH 7.4 phosphate buffer at 37 degree C; format: ADME
[4] = target: T1, Neutrophil elastase (Homo sapiens); test: Second-order rate constant for the inhibition of human leukocyte elastase;NI=no inhibition; procedure, shortened: as §2
[5] = target: T3, Neutrophil elastase (Homo sapiens, UniProt P08246); test: as §1; procedure, shortened: as §2
T3 sequence (P08246 whole entry): T1 sequence (whole entry)

[6] = target: T1, Neutrophil elastase (Homo sapiens); test: Second-order rate constant for the inhibition of HLE (human leukocyte elastase); procedure, shortened: as §2

CO[C@H]1C(=O)N2C(C(=O)O)=C(COC(C)=O)CS(=O)(=O)C12 (some centres undefined)
second-order inhibition rate constant [1]: 19000 M⁻¹ s⁻¹

O=C(OCN1C(=O)CC1Sc1nc2ccccc2o1)c1ccccc1 (centres undefined)
k obs / 1 [2]: inactive
second-order inhibition rate constant [1]: 43.2 M⁻¹ s⁻¹

CCC1(CC)C(=O)N(COC(=O)c2ccccc2)C1S(=O)(=O)c1ccccc1 (centres undefined)
half-life [3]: 125 days
k obs / 1 [2]: inactive
second-order inhibition rate constant [1]: 67.5 M⁻¹ s⁻¹

CCC1(CC)C(=O)N(COC(=O)c2ccccc2)C1Sc1ccccc1 (centres undefined)
second-order inhibition rate constant [1]: 2.2 M⁻¹ s⁻¹

CCC1(CC)C(=O)N(COC(=O)NS(=O)(=O)c2ccc(C)cc2)C1S(=O)(=O)c1ccccc1 (centres undefined)
second-order inhibition rate constant [1]: 32.3 M⁻¹ s⁻¹

CCC1(CC)C(=O)N(CO)C1S(=O)(=O)c1ccccc1 (centres undefined)
k obs / 1 [4]: inactive

CO[C@H]1C(=O)N2C(C(=O)O)=C(CF)CS(=O)(=O)C12 (some centres undefined)
half-life [3]: 0.792 days
IC50 [5]: 110 µM

CCC1(CC)C(=O)N(COC(=O)Nc2ccc(C)cc2)C1S(=O)(=O)c1ccccc1 (centres undefined)
k obs / 1 [2]: inactive
second-order inhibition rate constant [1]: 60.9 M⁻¹ s⁻¹

O=C1CCN1CO
k obs / 1 [4]: inactive

O=C(OCN1C(=O)CC1Sc1ccccc1)c1ccccc1 (centres undefined)
k obs / 1 [4]: inactive

O=C(OCN1CCC1=O)c1ccccc1
k obs / 1 [6]: 35.5 M⁻¹ s⁻¹
half-life [3]: 0.0542 days
k obs / 1 [2]: inactive

O=C(OCN1C(=O)CC1S(=O)(=O)c1ccccc1)c1ccccc1 (centres undefined)
half-life [3]: 40.8 days
k obs / 1 [2]: inactive
second-order inhibition rate constant [1]: 18.7 M⁻¹ s⁻¹

CCC1(CC)C(=O)N(COC(=O)Nc2ccc(OC)cc2)C1S(=O)(=O)c1ccccc1 (centres undefined)
half-life [3]: > 208 days
k obs / 1 [2]: inactive
second-order inhibition rate constant [1]: 100 M⁻¹ s⁻¹

CCC1(CC)C(=O)N(COC(=O)c2ccccc2)C1Sc1nc2ccccc2o1 (centres undefined)
half-life [3]: 13.2 days
k obs / 1 [2]: inactive
second-order inhibition rate constant [1]: 52.8 M⁻¹ s⁻¹

CCC1(CC)C(=O)N(COC(=O)Nc2ccccc2)C1S(=O)(=O)c1ccccc1 (centres undefined)
k obs / 1 [2]: inactive
second-order inhibition rate constant [1]: 41.9 M⁻¹ s⁻¹
